Calls of active or inactive are those of the source. No cut-off for these calls is given here.
Key:
HUVEC [1] = experiment: Cytotoxicity against HUVEC cells; type: cell-based; conditions: human
Outline: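 Cytotoxicity was taken from HUVEC proliferation run without rhFGF-2 stimulation, and the value was reported as the minimum cytotoxic concentration.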

HUVEC [2] = experiment: Inhibition of rhFGF2-induced HUVEC proliferation; type: functional, cell-based; conditions: Homo sapiens; for minimal effective concentration: read-out: MEC
Outline: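 HUVEC proliferation was induced with recombinant human FGF-2 in the presence of compound. Inhibition was reported as IC50 (μM) and as the minimum effective concentration.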

[3] = target: Platelet-derived growth factor receptor beta (Homo sapiens, UniProt P09619); experiment: Inhibition of PDGFRbeta
Chain of Platelet-derived growth factor receptor beta (P09619 whole entry): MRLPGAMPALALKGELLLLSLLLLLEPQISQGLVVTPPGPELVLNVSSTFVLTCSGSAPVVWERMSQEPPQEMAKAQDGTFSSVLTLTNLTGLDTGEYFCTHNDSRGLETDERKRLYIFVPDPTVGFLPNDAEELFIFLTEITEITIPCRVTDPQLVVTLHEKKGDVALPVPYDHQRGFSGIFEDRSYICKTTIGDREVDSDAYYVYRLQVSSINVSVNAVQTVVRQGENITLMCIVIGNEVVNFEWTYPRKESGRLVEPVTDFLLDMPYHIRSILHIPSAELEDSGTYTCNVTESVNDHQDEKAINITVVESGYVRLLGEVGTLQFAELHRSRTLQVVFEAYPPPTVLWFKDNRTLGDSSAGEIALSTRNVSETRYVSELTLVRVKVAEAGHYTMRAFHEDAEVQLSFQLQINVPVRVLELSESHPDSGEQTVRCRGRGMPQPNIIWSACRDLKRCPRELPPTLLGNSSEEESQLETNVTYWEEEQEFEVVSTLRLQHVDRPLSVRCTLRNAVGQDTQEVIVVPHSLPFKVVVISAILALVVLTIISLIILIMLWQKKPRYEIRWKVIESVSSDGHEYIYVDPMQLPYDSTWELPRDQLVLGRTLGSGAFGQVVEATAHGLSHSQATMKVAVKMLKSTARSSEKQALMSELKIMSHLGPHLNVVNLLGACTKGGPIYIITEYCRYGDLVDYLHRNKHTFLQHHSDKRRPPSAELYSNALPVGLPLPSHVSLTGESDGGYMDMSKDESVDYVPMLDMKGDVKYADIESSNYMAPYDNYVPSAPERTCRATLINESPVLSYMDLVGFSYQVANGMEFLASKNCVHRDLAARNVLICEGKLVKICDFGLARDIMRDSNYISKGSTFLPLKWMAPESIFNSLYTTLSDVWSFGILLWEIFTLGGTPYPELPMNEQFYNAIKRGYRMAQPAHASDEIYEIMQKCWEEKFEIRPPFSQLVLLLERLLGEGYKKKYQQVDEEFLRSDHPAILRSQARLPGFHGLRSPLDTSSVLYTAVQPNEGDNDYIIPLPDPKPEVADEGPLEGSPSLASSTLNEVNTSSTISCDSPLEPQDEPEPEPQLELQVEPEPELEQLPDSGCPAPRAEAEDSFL

[4] = target: Vascular endothelial growth factor receptor 2 (Homo sapiens, UniProt P35968); experiment: Inhibition of VEGFR2
Chain of Vascular endothelial growth factor receptor 2 (P35968 whole entry): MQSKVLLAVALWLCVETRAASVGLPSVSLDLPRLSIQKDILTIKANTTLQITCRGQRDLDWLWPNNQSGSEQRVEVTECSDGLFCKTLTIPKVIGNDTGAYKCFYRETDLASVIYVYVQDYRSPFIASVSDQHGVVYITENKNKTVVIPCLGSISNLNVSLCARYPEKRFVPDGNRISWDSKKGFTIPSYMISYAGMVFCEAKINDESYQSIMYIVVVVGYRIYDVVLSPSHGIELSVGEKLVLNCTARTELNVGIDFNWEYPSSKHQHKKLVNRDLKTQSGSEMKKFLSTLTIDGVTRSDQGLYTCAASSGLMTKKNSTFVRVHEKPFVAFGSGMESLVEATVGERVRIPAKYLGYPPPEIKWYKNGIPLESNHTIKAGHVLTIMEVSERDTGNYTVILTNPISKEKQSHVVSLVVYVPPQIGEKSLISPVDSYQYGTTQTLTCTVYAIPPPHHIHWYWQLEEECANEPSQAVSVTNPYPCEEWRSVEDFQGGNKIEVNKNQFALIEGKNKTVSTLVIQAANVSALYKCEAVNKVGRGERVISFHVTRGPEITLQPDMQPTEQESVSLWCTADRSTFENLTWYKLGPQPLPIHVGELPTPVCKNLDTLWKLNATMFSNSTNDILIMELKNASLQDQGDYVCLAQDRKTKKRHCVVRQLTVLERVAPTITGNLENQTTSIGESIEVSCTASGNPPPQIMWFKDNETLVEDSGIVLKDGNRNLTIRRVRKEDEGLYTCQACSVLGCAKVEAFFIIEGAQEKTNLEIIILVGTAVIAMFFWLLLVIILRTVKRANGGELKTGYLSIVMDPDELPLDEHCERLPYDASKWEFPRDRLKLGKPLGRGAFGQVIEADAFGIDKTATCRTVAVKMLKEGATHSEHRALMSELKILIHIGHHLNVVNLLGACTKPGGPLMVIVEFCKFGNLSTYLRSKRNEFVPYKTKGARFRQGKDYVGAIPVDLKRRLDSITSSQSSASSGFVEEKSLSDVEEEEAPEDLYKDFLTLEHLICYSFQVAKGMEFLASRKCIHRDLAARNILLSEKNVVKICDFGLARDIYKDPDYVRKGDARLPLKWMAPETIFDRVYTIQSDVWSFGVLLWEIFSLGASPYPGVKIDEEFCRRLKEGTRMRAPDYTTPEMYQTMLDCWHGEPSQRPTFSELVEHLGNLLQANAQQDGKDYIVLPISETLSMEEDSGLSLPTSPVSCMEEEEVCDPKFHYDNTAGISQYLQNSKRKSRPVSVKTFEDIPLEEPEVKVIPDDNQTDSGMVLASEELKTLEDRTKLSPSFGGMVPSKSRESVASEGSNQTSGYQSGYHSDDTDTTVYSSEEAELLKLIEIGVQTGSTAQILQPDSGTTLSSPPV

[5] = target: Fibroblast growth factor receptor 1 (Homo sapiens, UniProt P11362); experiment: Inhibition of human FGFR1 expressed in insect cells by HTRF method
Chain of Fibroblast growth factor receptor 1 (P11362 whole entry): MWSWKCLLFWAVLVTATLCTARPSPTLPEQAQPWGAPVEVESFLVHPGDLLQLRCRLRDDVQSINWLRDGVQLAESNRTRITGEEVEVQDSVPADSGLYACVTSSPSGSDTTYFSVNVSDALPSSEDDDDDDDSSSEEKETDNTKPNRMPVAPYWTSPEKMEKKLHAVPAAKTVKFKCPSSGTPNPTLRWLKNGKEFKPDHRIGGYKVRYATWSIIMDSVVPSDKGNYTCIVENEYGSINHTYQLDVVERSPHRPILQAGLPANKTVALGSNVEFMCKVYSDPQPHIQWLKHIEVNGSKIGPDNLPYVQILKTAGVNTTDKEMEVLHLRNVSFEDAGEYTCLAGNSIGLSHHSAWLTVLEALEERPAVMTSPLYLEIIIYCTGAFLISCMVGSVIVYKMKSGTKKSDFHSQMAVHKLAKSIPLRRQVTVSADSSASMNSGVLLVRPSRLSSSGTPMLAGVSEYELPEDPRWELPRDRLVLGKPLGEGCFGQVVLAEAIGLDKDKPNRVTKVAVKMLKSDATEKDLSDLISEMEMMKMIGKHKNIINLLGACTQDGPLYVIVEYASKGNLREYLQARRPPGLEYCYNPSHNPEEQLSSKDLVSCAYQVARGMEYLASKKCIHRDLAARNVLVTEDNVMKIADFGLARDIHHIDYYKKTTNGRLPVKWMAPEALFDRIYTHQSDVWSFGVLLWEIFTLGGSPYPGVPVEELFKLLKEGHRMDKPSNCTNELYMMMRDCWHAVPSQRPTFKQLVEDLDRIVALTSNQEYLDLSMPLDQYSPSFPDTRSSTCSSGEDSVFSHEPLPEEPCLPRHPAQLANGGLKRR

[6] = target: Epidermal growth factor receptor (Homo sapiens, UniProt P00533)
Chain of Epidermal growth factor receptor (P00533 whole entry): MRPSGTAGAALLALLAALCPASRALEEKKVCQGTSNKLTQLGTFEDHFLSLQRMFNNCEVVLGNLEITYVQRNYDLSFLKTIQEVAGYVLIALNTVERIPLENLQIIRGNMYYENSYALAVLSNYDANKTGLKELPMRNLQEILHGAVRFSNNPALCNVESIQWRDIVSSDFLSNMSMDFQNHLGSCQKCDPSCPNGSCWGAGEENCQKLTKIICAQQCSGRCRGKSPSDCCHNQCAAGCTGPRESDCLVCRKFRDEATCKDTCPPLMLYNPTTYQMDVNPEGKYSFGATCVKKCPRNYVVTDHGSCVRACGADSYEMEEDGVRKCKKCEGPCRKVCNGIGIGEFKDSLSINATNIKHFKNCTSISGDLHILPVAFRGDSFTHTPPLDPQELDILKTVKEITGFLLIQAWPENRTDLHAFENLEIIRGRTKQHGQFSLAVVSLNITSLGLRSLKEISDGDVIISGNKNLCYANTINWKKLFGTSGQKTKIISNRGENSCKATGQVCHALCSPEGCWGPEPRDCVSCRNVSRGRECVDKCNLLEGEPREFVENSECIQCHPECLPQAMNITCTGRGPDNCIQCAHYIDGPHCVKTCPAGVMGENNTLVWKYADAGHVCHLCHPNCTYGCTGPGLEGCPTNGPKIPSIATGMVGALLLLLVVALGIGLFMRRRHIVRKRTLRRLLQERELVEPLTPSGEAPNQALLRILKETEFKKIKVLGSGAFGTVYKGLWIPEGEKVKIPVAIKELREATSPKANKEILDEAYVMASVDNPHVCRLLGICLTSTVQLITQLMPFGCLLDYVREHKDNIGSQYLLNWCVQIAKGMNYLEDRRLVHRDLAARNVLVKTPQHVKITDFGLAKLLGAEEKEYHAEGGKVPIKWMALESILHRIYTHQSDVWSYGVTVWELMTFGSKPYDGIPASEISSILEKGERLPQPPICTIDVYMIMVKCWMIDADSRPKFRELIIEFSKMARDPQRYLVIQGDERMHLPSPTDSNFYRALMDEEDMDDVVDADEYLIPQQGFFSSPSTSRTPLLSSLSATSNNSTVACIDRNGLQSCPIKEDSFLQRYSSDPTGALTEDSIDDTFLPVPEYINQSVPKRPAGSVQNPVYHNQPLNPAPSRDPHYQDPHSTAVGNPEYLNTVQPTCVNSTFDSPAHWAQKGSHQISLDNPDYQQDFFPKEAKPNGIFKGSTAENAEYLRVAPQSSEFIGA

HUVEC [7] = experiment: Inhibition of recombinant human FGF2-induced ERK phosphorylation in HUVEC cells by Western blot; type: cell-based
[8] = target: c-Jun N-terminal kinase, JNK (Homo sapiens) (UniProt P45983+P53779+P45984); experiment: Inhibition of recombinant human FGF2-induced JNK phosphorylation in HUVEC cells by Western blot; type: cell-based
[9] = target: RAC-alpha serine/threonine-protein kinase (Homo sapiens) (UniProt P31749); experiment: Inhibition of recombinant human FGF2-induced AKT phosphorylation in HUVEC cells by Western blot; type: cell-based
Chain of RAC-alpha serine/threonine-protein kinase (Homo sapiens) (P31749 whole entry): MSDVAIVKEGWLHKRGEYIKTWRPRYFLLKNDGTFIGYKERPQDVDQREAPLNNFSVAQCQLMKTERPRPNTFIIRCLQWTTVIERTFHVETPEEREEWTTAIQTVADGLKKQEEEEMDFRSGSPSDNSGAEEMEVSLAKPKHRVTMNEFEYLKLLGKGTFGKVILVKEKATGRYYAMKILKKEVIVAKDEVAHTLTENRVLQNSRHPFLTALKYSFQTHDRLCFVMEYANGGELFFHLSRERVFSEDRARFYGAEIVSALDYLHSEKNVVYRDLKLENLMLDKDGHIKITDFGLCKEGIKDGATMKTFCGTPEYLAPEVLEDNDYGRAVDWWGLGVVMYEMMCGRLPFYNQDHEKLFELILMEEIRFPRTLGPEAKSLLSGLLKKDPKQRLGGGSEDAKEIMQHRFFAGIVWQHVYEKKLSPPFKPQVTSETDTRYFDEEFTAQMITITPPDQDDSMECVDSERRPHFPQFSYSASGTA

HUVEC [10] = experiment: Antiangiogenic activity in HUVEC cells assessed incomplete narrow tube formation after 4 hrs by tube formation assay; type: functional, cell-based; conditions: Homo sapiens
Outline: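 HUVEC seeded onto wells coated with Matrigel, with compound present at 1, 3, 10 and 25 μM; FGF-2-stimulated and untreated controls included. After 4 h at 37 °C, cultures were fixed with glutaraldehyde and the length of the capillary-like tubes was measured. Data are means + SD of four wells from a representative experiment.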

| IC50 [3] | Compound | Activity (HUVEC [1]) | minimal effective concentration (HUVEC [2]) | IC50 (HUVEC [2]) | also measured |
| --- | --- | --- | --- | --- | --- |
| – | Cc1[nH]c(/C=C2\C(=O)Nc3ccc(C(=O)NNc4ccccc4[N+](=O)[O-])cc32)c(C)c1CCC(=O)O | 50 µM | 50 µM | – | – |
| – | Cc1[nH]c(/C=C2\C(=O)Nc3ccc(C(=O)NNc4ccccc4Cl)cc32)c(C)c1CCC(=O)O | – | 50 µM | – | – |
| – | Cc1[nH]c(/C=C2\C(=O)Nc3ccc(C(=O)NNc4ccc(C(F)(F)F)cc4)cc32)c(C)c1CCC(=O)O | 50 µM | 50 µM | – | – |
| 780 nM | COc1cc(OC)cc(-c2ccc3c(c2)NC(=O)/C3=C\c2[nH]c(C)c(CCC(=O)O)c2C)c1 | – | – | 18200 nM | IC50 [4]: 930 nM; IC50 [5]: 520 nM; IC50 [6]: > 100000 nM |
| – | Cc1[nH]c(/C=C2\C(=O)Nc3ccc(C(=O)NNc4ccc(C#N)cc4)cc32)c(C)c1CCC(=O)O | 50 µM | > 50 µM | – | – |
| 50 nM | Cc1[nH]c(/C=C2\C(=O)Nc3ccccc32)c(C)c1CCC(=O)O [ORANTINIB] | – | 10 µM | > 50000 nM | – |

| Compound | IC50 [3] | Activity (HUVEC [1]) | minimal effective concentration (HUVEC [2]) | IC50 (HUVEC [2]) | also measured |
| --- | --- | --- | --- | --- | --- |
| Cc1[nH]c(/C=C2\C(=O)Nc3ccc(C(=O)NNc4ccccc4)cc32)c(C)c1CCC(=O)O | 40 nM | 50 µM | 10 µM | 27400 nM | Activity (HUVEC [7]): Active; Activity [8]: Active; IC50 [4]: 70 nM; IC50 [5]: 100 nM; Activity [9]: Active; Activity (HUVEC [10]): Dose-dependent effect; IC50 [6]: 3480 nM |
